# Source: PubChem BioAssay
# Values without a mark were called inactive. Results filed as inconclusive are left out. Activity calls are given as the source filed them.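 The calls were made as follows, unless noted: active = RAM network inhibition above 8.4% in each of two replicates, 3 SD over the compound average; inconclusive = above 8.4% inhibition in only one replicate; inactive = 8.4% inhibition or less in each replicate.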
# Columns and labels:
# [1] = S. cerevisiae growth inhibition in permissive medium (OD615), pilot counter-assay for S. cerevisiae lifespan shortening project, permissive growth control (AID 705;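 active = growth inhibition above 25% in both replicates, a cutoff set 3 SD above the mean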); conditions: OD615, 24 h, at 10 µM, active compounds read high
# Method in brief: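 System – S. cerevisiae with engineered DeaD lifespan system · Buffer or medium – SC raffinose/galactose permissive medium · Schedule – cells pre-grown 4 h, then 24 h compound exposure, 30 °C humidified · Technique – culture turbidity as optical density at 615 nm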
# [2] = S. cerevisiae growth inhibition in restrictive medium, OD615, pilot screen, restrictive growth control, yeast lifespan reduction project (AID 706;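 active = growth inhibition above a set limit, 3 SD over mean compound inhibition, in both replicates, cut at about 43% in these data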;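 also: modified DeaD lifespan yeast strain shifted to restrictive glucose medium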); conditions: OD615, 48 h, at 10 µM, active compounds read high
# Method in brief: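 Material: engineered S. cerevisiae DeaD strain / Medium: glucose-based CSMM-D restrictive medium / Compound: single dose of 10 µM compound final, 0.25% DMSO / Timing: 4 h pre-incubation, 48 h exposure at 30 °C / Technique: OD615 absorbance reading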
# [3] = doxorubicin toxicity protection in MRP-1 cells – H69AR cells, CellTiter-Glo, duplicate, MRP-1 activator project, pilot screen (AID 807;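 active = viability increase at or above a cutoff of the median across tested compounds plus 3 SD, cut at about 8.5% in these data, passing the limit was not always enough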;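 also: compound pretreatment 18-22 h then 72 h combined with doxorubicin; 0% = doxorubicin alone and 100% = vehicle without doxorubicin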); conditions: H69AR viability with doxorubicin, CellTiter-Glo luminescence; at 10 µM; active compounds read high
# [4] = viability of HCT116 without oncogenic beta-catenin – human colon tumor cells, pilot screen (AID 823;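 active = cell viability at or below a set limit in both duplicate runs, the limit being the all-compound median minus 4 SD, cut at about 23% in these data, passing the limit was not always enough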;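 also: 0% = wells killed by 20 µM Hyamine and 100% = untreated DMSO cell wells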); conditions: HCT116 beta-catenin knockout viability, CellTiter-Glo, 60 h; at 10 µM; active compounds read low
# [5] = viability of PTEN-null HCT116 cells – cell-based, HCT116 clonal line, CellTiter-Glo, pilot screen (AID 824;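 active = viability at or below 27.92% in each of two runs, the all-compound median minus 4 SD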;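 also: 0% = 20 µM Hyamine control and 100% = vehicle cell control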); conditions: HCT116 PTEN-deleted viability, 60 h, at 10 µM, active compounds read low
# [6] = RAM pathway blockade in budding yeast – dse1pr::URA3 reporter, 5-FOA selection, pilot screen (AID 869;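 active = inhibition over a set limit, the all-compound mean plus 3 SD, in both replicate runs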;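 also: 0% = DMSO wells with no growth and 100% = 10 µM 1-NA-PP1 with full growth; RAM network block rescues cells from 5-FOA so hits raise OD615 growth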); conditions: S. cerevisiae dse1pr::URA3 5-FOA growth, OD615, 2 d; at 10 µM; active compounds read high; strain carries analog-sensitive mutant Cbk1 kinase
# [7] = RAM signaling pathway blockade in yeast – S. cerevisiae, Pdr1DBD-CYC8 efflux-inhibited sensitized strain, primary screen (AID 1298);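 also: 0% = DMSO untreated cells without growth and 100% = 10 µM 1-NA-PP1 full growth; higher means more yeast growth rescued from 5-FOA killing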; conditions: S. cerevisiae cbk1-as DSE1-URA3 strain, 5-FOA growth OD615, 2 d; at 50 µM; active compounds read high
Structure (SMILES),growth inhibition [1] [%],growth inhibition [2] [%],viability increase [3] [%],viability [4],viability [5],inhibition [6] [%],RAM network inhibition [7] [%]
O=S(=O)(NCCO)c1cccc2cccnc12,-8.73,-10.2,-1.21,94%,85.4%,1.24,-0.64
CCC/C(=C1/C(=O)CC(C)(C)C(C(=O)OC)C1=O)N1CCCC1 (centres undefined),-4.46,5.2,-1.41,95.1%,97.5%,1.51,-2.05
CN(C)c1nc(Oc2ccc(/C=N/O)cc2)nc(N(C)C)n1,-9.5,4.05,-2.72,101%,85.1%,1.58,2.8
CCOC(=O)c1cc(NC(=O)NCc2ccco2)c(C)nc1C,-7.98,-25.8,-3.46,105%,99.3%,1.57,4.38
c1ccc(-n2ncc3c(NCc4cccnc4)ncnc32)cc1,-9.01,2.41,3.3,88.1%,83.6%,2.49,0.31
Cc1ccc(-c2nc(CS(=O)(=O)CC(=O)NCCCN3CCN(C)CC3)c(C)o2)cc1,-9.1,-15.2,0.53,89.4%,94.7%,1.34,-0.16
CCCc1cc(C(=O)NCC(C)C)no1,-3.57,13.8,0.64,109%,101%,1.85,1.2
CCOCCCNC(=O)Cc1cc(=O)[nH]c(=O)[nH]1,-20.6,-19.6,-0.42,99.2%,94.1%,1.44,4.84
CCCC(=O)NCCCc1nc2ccccc2[nH]1,-8.81,-14.7,1.33,108%,100%,1.45,2.55
CCN1CCN(C(=O)Cn2c(=O)sc3ccccc32)CC1,-10.6,4.76,-2.64,107%,96.6%,-0.225,0.05
Cc1cc(C)n(-c2nc(NC(C)(C)C)nc(NC(C)(C)C)n2)n1,-11.5,11.4,-2.08,8.58% (active),11.2% (active),2.85,5.62
Cc1cccc(-n2ncc3c(N(C)C4CCCCC4)ncnc32)c1,4.55,23,2.07,84.7%,85.8%,-1.19,3.02
CCN(CC)c1ccc(NC(=O)COc2ccc(C)cc2)cc1,-8.23,-15.4,0.42,93.6%,85.3%,0.255,0.45
CCCCOC(=O)CSc1nnc(N)s1,-4.92,-1.45,-0.86,105%,96.5%,0.205,6.89
CCc1ccc2nc(NC3=NCN(CCOC)CN3)nc(C)c2c1,-2.2,-4.05,-2.81,63%,66.9%,1.18,-1.8
CCOCCCNC(=O)CCCn1nc(C)n2c(cc3sccc32)c1=O,-4.89,5.71,0.66,108%,98%,0.895,4.4
O=C(NC1CCCC1)c1ccc(CS(=O)(=O)c2ccc(Br)cc2)o1,-3.78,-9.12,-0.83,102%,93.9%,3.01,1.03
O=C(O)c1ccccc1SC1CC(=O)N(C2CCCCC2)C1=O (centres undefined),-14.3,-1.75,-2.78,90.7%,94.3%,1.17,1.06
CCCc1n[nH]c2c1C(=O)C(C(=O)OC)C(C)(C)C2 (centres undefined),-12.6,-12.8,-3.14,95.9%,95.8%,1.14,4.78

Structure (SMILES),growth inhibition [1] [%],growth inhibition [2] [%],viability increase [3] [%],viability [4],viability [5],inhibition [6] [%],RAM network inhibition [7] [%]
COc1ccc(CN2CC34C=CC(O3)C(C(=O)O)C4C2=O)cc1 (centres undefined),-1.83,-0.315,-0.17,92.6%,97.1%,0.585,3.17
Cc1nn(-c2ccccc2)c(C)c1NC(=O)Cc1cccs1,-10.7,-4.28,-2.07,95.2%,92.1%,1.18,1.1
COc1ccc(N(CC(=O)NCc2cccs2)S(=O)(=O)c2c(C)nn(C)c2C)cc1,-2.88,-15.2,-3.49,88.6%,86.9%,0.535,-0.27
Cc1noc(C(=O)NCc2ccco2)c1Cl,-10.3,-34.1,-3.01,102%,101%,1.78,2.4
CCC(=O)Nc1c(C)cc(C)cc1Cl,-12.5,-10.9,-0.97,92.7%,96.4%,1.44,0.83
c1ccc2c(c1)OCC(c1csc3ncnc(N4CCOCC4)c13)O2 (centres undefined),-14.1,-9.32,-3.2,94.4%,75.7%,1.26,8.63
CCC(C)NC(=O)C1CCN(S(=O)(=O)c2cccc3cccnc23)CC1 (centres undefined),-3.39,1.06,0.26,108%,101%,2.05,4.76
COc1ccc(-c2nc(CS(=O)CC(=O)NCCC3=CCCCC3)c(C)o2)cc1 (centres undefined),0.225,9.63,-4.36,77.1%,79.6%,0.475,3.02
Cc1c(NC(=O)OCCSc2nc(N(C)C)nc(N(C)C)n2)sc(=S)n1C,2.93,3.13,-0.48,83%,76%,2.92,1.79
O=C(Nc1cccc(C(F)(F)F)c1)c1cnc2n(c1=O)CCS2,-9.46,5.56,0.63,108%,95.2%,2.6,5.71
COc1ccccc1C(=O)Nc1nnc(-c2ccc(F)cc2)o1,-8.41,-13.1,0.01,101%,101%,0.59,2.59
Cn1c(Cn2c(=O)sc3ccccc32)nnc1SCC(=O)NCCc1ccccc1,-10,-16.2,-0.09,100%,105%,2.5,3.42
CCNC(=O)CN(c1ccc(CC)cc1)S(C)(=O)=O,-5,-18,-0.8,97.9%,106%,0.76,1.88
COCCn1c(SCC(=O)Nc2cc(Cl)ccc2OC)nc2c(c1=O)SC(C)C2 (centres undefined),1.23,0.95,-6.28,83.3%,78%,2.55,-0.36
Cc1ccc(NC(=O)CSc2nnc(Cn3c(=O)sc4ccccc43)n2C)cc1Cl,-1.48,-18.1,-4.78,92.3%,86.6%,1.81,4.65
N#CC1(c2ccccc2)CCCN1C(=O)c1ccco1 (centres undefined),-3.57,3.69,-1.54,104%,101%,2.25,3.1
Cc1c(NC(=O)C2CCCN2S(=O)(=O)c2ccccc2)c(=O)n(-c2ccccc2)n1C (centres undefined),-8.82,-10.2,-1,97.3%,107%,2.12,0.05
O=C(NCCN1CCN(c2cccc(Cl)c2)CC1)C1CCCN(S(=O)(=O)c2cnc[nH]2)C1 (centres undefined),3.09,3.15,-1.5,91.1%,89.7%,0.895,5.7
